TRPC6 act – activators of mouse TRPC6 channel; Q61143; hit rate 0.13% among 310,000; B-score at 10 µM; HEK293-TRPC6 membrane potential dye fluorescence; hits give high values; AID 2550;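 active means B-score of the integrated fluorescence ratio above library mean plus 3 SD, and starting fluorescence ratio within library mean plus 5 SD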;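 further: higher score means more depolarization so channel activation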
Kir21 inh – Kir2.1 (mouse) channel inhibition. HEK293-Kir2.1, FluxOR thallium flux fluorescence; hits give low values. B-score at 10 µM. hit rate 0.85% among 310,000;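 active means fluorescence ratio B-score at or below minus 3 SD of library scores, with starting-brightness B-score within 2 SD, cut at about -4.2 in these data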;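 further: channel flux triggered by added potassium and thallium sulfate stimulus; B-score of peak minus minimum fluorescence over baseline after thallium stimulus; more negative B-score means stronger Kir2.1 block with less thallium influx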
Target sequence (P35561 whole entry, looked up): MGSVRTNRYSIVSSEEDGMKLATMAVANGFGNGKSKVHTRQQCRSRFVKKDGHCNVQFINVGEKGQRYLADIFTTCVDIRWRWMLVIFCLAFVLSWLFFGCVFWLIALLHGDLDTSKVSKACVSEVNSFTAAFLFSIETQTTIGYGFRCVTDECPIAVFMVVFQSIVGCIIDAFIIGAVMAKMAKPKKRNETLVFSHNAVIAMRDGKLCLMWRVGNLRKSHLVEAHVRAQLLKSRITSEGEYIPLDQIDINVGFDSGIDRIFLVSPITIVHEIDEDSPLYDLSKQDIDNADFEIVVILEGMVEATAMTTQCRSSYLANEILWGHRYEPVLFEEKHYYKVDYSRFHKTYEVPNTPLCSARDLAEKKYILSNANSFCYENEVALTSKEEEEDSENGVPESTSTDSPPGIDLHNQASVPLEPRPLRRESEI
TRPC6 inh – blocks the mouse TRPC6 cation channel | hit rate 1.1% among 310,000 | HEK293-TRPC6, membrane potential dye, ACh-evoked depolarization; hits give low values | B-score at 10 µM | Q61143;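 active means B-score under library mean minus 3 SD, initial fluorescence not abnormally high, positive integrated signal ratio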;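 further: B-score derived from integrated fluorescence ratio over the kinetic read; more negative B-score means stronger inhibition of depolarization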
TRPC4 block – blocks the mouse TRPC4 cation channel | Q9QUQ5 | hit rate 0.39% among 300,000 | B-score at 10 µM | HEK293 TRPC4beta/mu-opioid, DAMGO-evoked Fluo4 calcium flux; hits give low values;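 active means B-score over 3 SD under the library average, no early fluorescence shift, positive overall ratio signal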
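Material: HEK293 cells with stable TRPC4beta plus mu-opioid receptor expression; probe or stimulus: DAMGO in two steps, submaximal then maximal; technique: Fluo4 calcium fluorescence by kinetic imaging, 5 s 1 Hz baseline; measure: integrated fluorescence ratio relative to baseline, converted to per-well B score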
TRPC4 potent – TRPC4 (mouse) allosteric potentiation; Q9QUQ5; HEK293 TRPC4beta/mu-opioid, DAMGO EC20, Fluo-4 Ca2+ flux; hits give high values; B-score at 10 µM; hit rate 0.42% among 310,000;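 active means B-score of calcium response area above 5 SD of library B-scores, with initial fluorescence ratio within 5 SD of library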
TRPC4 agonist – TRPC4 (mouse) channel activation | Q9QUQ5 | HEK293 TRPC4beta/mu-opioid, Fluo4 calcium fluorescence; hits give high values | B-score at 10 µM | hit rate 0.49% among 310,000;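 active means B-score above 5 SD of library B-scores, and initial fluorescence ratio not above library mean plus 5 SD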;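 further: positive B-score marks a calcium rise read as TRPC4 activation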
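System – HEK293 cells stably co-expressing mouse TRPC4beta and mu-opioid receptor · Signal – Fluo4 calcium-sensitive dye fluorescence, kinetic, 1 Hz baseline · Benchmarks – buffer (low) and maximal DAMGO (high) · Read-out – B score of integrated fluorescence ratio per well · Incubation – dye loading 45 min room temperature, 110 s kinetic read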
TRPC4 sel inh 2 – mouse TRPC4 off-target activity of TRPC6 inhibitors, second screen; shares compounds with TRPC6 inh; HEK293 TRPC4/MOR, membrane potential dye fluorescence; channel activated by saturating DAMGO dose; inhibition, % at 10 µM; hit rate 42% among 920; AID 2776;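 active means compounds whose fluorescence signal differed from control wells by over 3 SD, either direction, in both duplicate plates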
TRPC4 spec – tests whether TRPC6 inhibitors also affect mouse TRPC4. shares compounds with TRPC6 inh. activity change, negative = inhibition, % at 10 µM. hit rate 61% among 920. HEK293 TRPC4/mu-opioid, membrane potential fluorescence;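 active means rise or fall in signal beyond 3 SD of buffer-only wells in both replicate plates, either sign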;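 further: integrated kinetic ratio of fluorescence range over baseline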
HEK293 MPD ctr 2-1 – second check of TRPC6 inhibitor effects in parental HEK293 cells. parental HEK293 membrane potential dye fluorescence; maximal acetylcholine challenge after compound addition. hit rate 31% among 920. shares compounds with TRPC6 inh. signal change vs control, % at 10 µM;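 active means membrane potential signal moving either way by over 3 SD of the maximum-effect control, in both duplicate plates, meaning non-specific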
HEK293 MPD ctr-1 – checks TRPC6 inhibitor effects in parental HEK293 cells; AID 2780; shares compounds with TRPC6 inh; hit rate 60% among 920; membrane potential signal change, % at 10 µM; parental HEK293 membrane potential dye fluorescence;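 active means membrane potential signal shifting up or down by more than 3 SD of buffer-only wells, on both duplicate plates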
HEK293 MPD ctr-2 – parental HEK293 nonspecific activity of TRPC6 modulators; AID 488924; shares compounds with TRPC6 inh; membrane potential dye fluorescence; hit rate 51% among 2,400; membrane potential signal change, % at 10 µM;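 active means membrane potential signal moves up or down beyond 5 SD from buffer-only wells, on both duplicate plates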
HEK293 MPD ctr 2-2 – second counter-screen for TRPC6 modulators: effect in parental HEK293 cells; hit rate 14% among 2,400; shares compounds with TRPC6 inh; membrane potential dye fluorescence; after compound, maximal acetylcholine stimulation; AID 488926; inhibition, % at 10 µM;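 active means membrane potential signal drops by more than 5 SD from the mean control signal, in both duplicate plates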
TRPC4 ctr mod – selectivity of TRPC6 modulators against mouse TRPC4. shares compounds with TRPC6 inh. HEK293 TRPC4/mu-opioid, membrane potential fluorescence. percent change from control (negative = decrease, positive = increase), % at 10 µM. hit rate 69% among 2,400. AID 488927;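 active means membrane potential signal moved up or down beyond 5 SD of buffer control wells, in both duplicate plates, actives on both sides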
TRPC4 ctr inh 2 – second selectivity test of TRPC6 modulators against mouse TRPC4 | inhibition, % at 10 µM | hit rate 55% among 2,400 | HEK293 TRPC4/mu-opioid, membrane potential dye fluorescence; stimulated with maximal-effect DAMGO | shares compounds with TRPC6 inh;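 active means drop in membrane potential signal beyond 5 SD of the control wells in both duplicate plates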;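 further: TRPC4 counter screen for TRPC6 hits run under conditions tuned for TRPC6 not TRPC4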
TRPC6 block conf – confirmation of mouse TRPC6 inhibitors | shares compounds with TRPC6 inh | HEK293-TRPC6, membrane potential dye, ACh-evoked depolarization | inhibition, % at 10 µM | hit rate 43% among 3,300 | AID 488960;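 active means fluorescence ratio falls more than 5 SD below the full-stimulation control mean, in both duplicate runs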;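 further: integrated fluorescence ratio of peak minus minimum over baseline after agonist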
TRPC6 act confirm – mouse TRPC6 activator confirmation. AID 488961. activation, % at 10 µM. shares compounds with TRPC6 inh. HEK293-TRPC6 membrane potential dye fluorescence, FDSS. hit rate 11% among 2,800;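 active means ratio signal rise beyond 5 SD above unstimulated control wells' mean, seen in both duplicate runs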
Of the large screens only hits and unclear results are named; the others gave an inactive call (follow-up assays come after a bar, where shown). Shown are actives, neighbours in structure and some others; about 2.9% of the full set was active somewhere.

COC(=O)c1ccc(-c2noc(CN(Cc3nccn3C)C(C)C)n2)cc1	TRPC6 inh -5.1 | HEK293 MPD ctr-2 inactive | HEK293 MPD ctr 2-2 inactive | TRPC4 ctr mod inactive | TRPC4 ctr inh 2 inactive | TRPC6 block conf inactive | TRPC6 act confirm inactive
COc1ccccc1OCCSc1nc2ccccc2n1CCC(=O)O	none
CC(C)OC(=O)c1cccnc1SCc1cc(=O)n2ccccc2n1	TRPC6 inh -6.05 | HEK293 MPD ctr-2 inactive | HEK293 MPD ctr 2-2 inactive | TRPC4 ctr mod inactive | TRPC4 ctr inh 2 inactive | TRPC6 block conf inactive
Cn1cc(CN2CCC(n3nccc3NC(=O)c3ccccc3Cl)CC2)c2ccccc21	TRPC6 inh -5.63 | HEK293 MPD ctr-2 inactive | HEK293 MPD ctr 2-2 inactive | TRPC4 ctr mod inactive | TRPC4 ctr inh 2 70.0% | TRPC6 block conf inactive | TRPC6 act confirm inactive
COc1ccc(Cn2c(=N)c(C(=O)NC3CCCCC3)cc3c(=O)n4ccccc4nc32)cc1	none
O=[N+]([O-])c1ccc2nc(SCc3cn4cc(Cl)ccc4n3)[nH]c2c1	TRPC6 inh -5.4 | HEK293 MPD ctr-2 inactive | HEK293 MPD ctr 2-2 inactive | TRPC4 ctr mod inactive | TRPC4 ctr inh 2 inactive | TRPC6 block conf inactive | TRPC6 act confirm inactive
Fc1ccccc1Cc1noc(CN2CCN(c3ccc(Cl)cn3)CC2)n1	none
Cc1ccc(NC(=O)[C@H](C)NC(=O)C2CCN(C(=O)[C@@H](NC(=O)OC(C)(C)C)C(C)C)CC2)cc1	none
Cc1nn(CC(=O)N2CCC(C)CC2)c(=O)c2nn(-c3ccccc3)c(C)c12	none
CCc1cc(-c2[nH]ncc2-c2ccc3c(c2)OCO3)c(O)cc1O	TRPC6 inh -5.3 | HEK293 MPD ctr-2 inactive | HEK293 MPD ctr 2-2 inactive | TRPC4 ctr mod inactive | TRPC4 ctr inh 2 70% | TRPC6 block conf 65% | TRPC6 act confirm inactive
CCCn1c(=N)c(C#N)cc2c(=O)n3ccccc3nc21	TRPC6 inh -8.3 | HEK293 MPD ctr-2 -260% | HEK293 MPD ctr 2-2 inactive | TRPC4 ctr mod -44% | TRPC4 ctr inh 2 44% | TRPC6 block conf 38% | TRPC6 act confirm inactive
COc1ccc(CNC(=O)Cc2cccs2)cc1	none
COC(=O)[C@@H](NC(=O)N1CCN(c2cccc(C(F)(F)F)c2)CC1)C(C)C	TRPC6 inh -6.36 | HEK293 MPD ctr-2 inactive | HEK293 MPD ctr 2-2 inactive | TRPC4 ctr mod inactive | TRPC4 ctr inh 2 inactive | TRPC6 block conf inactive | TRPC6 act confirm inactive
CN(C)CCCN(C(=O)c1cc2ccccc2oc1=O)c1nc2c(F)cccc2s1	TRPC6 inh -6.5 | HEK293 MPD ctr-2 inactive | HEK293 MPD ctr 2-2 inactive | TRPC4 ctr mod -22% | TRPC4 ctr inh 2 88% | TRPC6 block conf 70% | TRPC6 act confirm inactive
Nc1ccc(C(=O)OCc2nc3ccccc3s2)cc1	TRPC6 inh -7.8 | TRPC4 sel inh 2 inactive | TRPC4 spec inactive | HEK293 MPD ctr 2-1 inactive | HEK293 MPD ctr-1 inactive | TRPC6 block conf inactive | TRPC6 act confirm inactive
CC1(C)CC(=O)C=C(Nc2ccc(Cl)c(Br)c2)C1	none
CCCCN(C)C(=O)CCC(=O)Nc1ccc2nc(N3CCOCC3)cc(C)c2c1	TRPC6 inh -7.6 | TRPC4 sel inh 2 inactive | TRPC4 spec -20% | HEK293 MPD ctr 2-1 inactive | HEK293 MPD ctr-1 -326% | TRPC6 block conf inactive | TRPC6 act confirm inactive
OC(CCN1CCOCC1)(c1ccc(Cl)cc1)C1CCCCC1 (stereo not drawn)	TRPC6 inh -5.71 | HEK293 MPD ctr-2 149.0% | HEK293 MPD ctr 2-2 inactive | TRPC4 ctr mod 25.5% | TRPC4 ctr inh 2 45.0% | TRPC6 block conf 43.5% | TRPC6 act confirm inactive
COc1ccc(C(CNC(=O)c2cccc(S(=O)(=O)Nc3cccc(C)c3)c2)N2CCOCC2)cc1 (stereo not drawn)	none
CCOC(=O)c1c(N2C(=O)Nc3ccccc3N2O)sc2c1CCCCC2	none
COC(=O)c1ccc2nc(C)cc(Nc3ccccc3C)c2c1	TRPC6 inh -5.9 | HEK293 MPD ctr-2 -149% | HEK293 MPD ctr 2-2 inactive | TRPC4 ctr mod -25% | TRPC4 ctr inh 2 43% | TRPC6 block conf 58% | TRPC6 act confirm inactive
CC(=O)N(Cc1ccc(F)cc1)C1=C(NCCc2ccccc2)C(=O)c2ccccc2C1=O	TRPC6 inh -11.4 | TRPC4 sel inh 2 inactive | TRPC4 spec -10.6% | HEK293 MPD ctr 2-1 inactive | HEK293 MPD ctr-1 -182.5% | TRPC6 block conf inactive | TRPC6 act confirm inactive
COc1ccc(CCNC(=O)c2ccc(CS(=O)Cc3ccc(C)cc3)o2)cc1OC (stereo not drawn)	none
Cc1ccc(-c2nn(-c3cccc(F)c3)cc2CNCc2cccnc2)o1	TRPC6 inh -5.66, TRPC4 agonist 121 | HEK293 MPD ctr-2 inactive | HEK293 MPD ctr 2-2 inactive | TRPC4 ctr mod 41.0% | TRPC4 ctr inh 2 85.0% | TRPC6 block conf inactive | TRPC6 act confirm inactive
Cc1ccc(-c2csc(NC(=O)c3cc([N+](=O)[O-])ccc3N3CCOCC3)n2)cc1	none
CC(C)(C)c1cc(NCCCn2ccnc2)n2ncc(-c3ccc(Cl)cc3)c2n1	none
COc1ccc(OCC(=O)Nc2ccccc2N2CCCCC2)cc1	none

Assay outcomes: PubChem BioAssay, Johns Hopkins Ion Channel Center
